The results in this text go back to PubChem BioAssay.

Active and inactive are the calls of the source.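 The calls were made as follows, unless noted: active = visual image review flags a hit and inhibition of aggregation exceeds 20%; inconclusive = visual hit but inhibition at or below 20%; inactive = no hit on visual image review.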

Test [1] is described as follows: inhibitors of TNFa-induced NFkB p65 translocation, primary screen, imaging, HUVEC, MLSMR starter and 10KST1 sets (AID 438;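 active = inhibition above 20% together with a positive visual image hit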;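 also: compound added about 3h40 before a 20 min TNFalpha stimulation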;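 as to inhibition: signal is the nuclear over cytoplasmic p65 intensity ratio per well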). The note with it: HUVEC TNFa-induced p65 nuclear translocation; cell count: measured here: nuclei count (cytotoxicity indicator), at 2.08 µM; inhibition: at 2 µM, stronger effect = higher value, 0% TNFa-plus-vehicle, 100% no-TNFa wells.
Test [2] is described as follows: reduction of polyQ htt aggregates in cells – imaging, exon1htt(103Q)mCFP cells, high-content imaging, primary screen (AID 483).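 Also: compound exposure lasted 3 days before fixation.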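 As to nuclei count: percent of the per-plate median nuclei count of sample wells.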 As to conditions: exon1htt(103Q)mCFP cell line, aggregate imaging, at 2 µM; inhibition of aggregation: stronger effect = higher value; nuclei count: measured here: cell count, toxicity.
A short description of test [3]: endothelial E-selectin expression blockers – imaging, HUVEC, immunofluorescence, MLSMR starter and 10KST1 sets, primary screen (AID 487;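 active = visually confirmed hit in the image check and inhibition above 20%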;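 as to inhibition: signal is fraction of cell area covered by stained E-selectin grains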;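 as to nuclei count: 100% = median nuclei count of all wells on the same plate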). The note with it: HUVEC TNFalpha-induced E-selectin immunofluorescence imaging, at 2 µM; inhibition: stronger effect = higher value; nuclei count: measured here: cell number, toxicity.
Test [4] concerns the target Voltage-gated potassium channel subunit beta-2 (Rattus norvegicus) (UniProt P62483). Put plainly: inhibitors of rat Kvbeta2 reductase activity – biochemical, NADPH fluorescence, primary screen (AID 622;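 active = fluorescence slope higher than the sample average by over 3 SD, cut at about -0.22 in these data, passing the limit was not always enough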;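 also: slope of raw intensity against log time taken from 70 to 1610 s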). As to conditions: recombinant KvBeta, 4-cyanobenzaldehyde reduction, at 10 µM, stronger effect = higher value.
Test [5] has the same target. In words: enhancers of rat Kvbeta2 NADPH turnover – biochemical, NADPH fluorescence, primary screen (AID 623;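 active = NADPH fluorescence slope more negative than the mean of all samples by about 3 SD, 99.7% confidence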;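 also: fluorescence intensity change per second fitted from 20 to 320 s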). As to conditions: Recombinant KvBeta, NADPH fluorescence decrease slope, 10 min; at 10 µM; stronger effect = lower value.
The target of test [6] is Muscarinic acetylcholine receptor M4 (Homo sapiens) (UniProt P08173). In words: M4-linked GIRK flux change, two-sided – cell-based, HEK293 M4/GIRK, thallium flux, BTC-AM, M4 allosteric agonist project, primary screen (AID 625;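 active = fluorescence slope after compound addition differing from the mean of all tested samples at 99.7% confidence, mostly higher but some lower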;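 also: thallium influx through GIRK channels coupled to M4 in HEK293 cells with BTC-AM dye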). The note with it: at 10 µM, actives lie on both sides. In outline: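 Assay system: HEK293 cells with M4 receptor and GIRK channels / Controls: carbachol and DMSO controls / Schedule: 1 h dye loading, 2 min kinetic read / Technique: kinetic fluorescence with BTC-AM dye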

A short description of test [7]: blockers of RIG-like receptor reporter activation – cell-based, Sendai virus stimulus, luciferase, 10K MLSCN set, TLR/RLR signaling modifier project, primary screen (AID 602276;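 active = inhibition at or above 50% at 10 µM; inactive = inhibition below 50%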;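 also: firefly luciferase from ISG56 promoter only with Renilla not read in this screen; 0% = Sendai virus plus DMSO and 100% = medium plus DMSO without virus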). The note with it: HEK293 RL24 IRF3 luciferase reporter, at 10 µM, stronger effect = higher value. For orientation: A reporter such as luciferase makes a cellular process visible.
Test [8] is described as follows: TLR3 IRF3 reporter activation blockers – cell-based, poly I:C stimulus, luciferase, 10K MLSCN set, primary screen (AID 602277;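 active = inhibition of the reporter signal at or above 50%; inactive = inhibition below 50%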). The note with it: HEK293-TLR3 RL24 IRF3 luciferase reporter, at 10 µM, stronger effect = higher value.

Sequence of Muscarinic acetylcholine receptor M4 (Homo sapiens) (P08173 whole entry, looked up): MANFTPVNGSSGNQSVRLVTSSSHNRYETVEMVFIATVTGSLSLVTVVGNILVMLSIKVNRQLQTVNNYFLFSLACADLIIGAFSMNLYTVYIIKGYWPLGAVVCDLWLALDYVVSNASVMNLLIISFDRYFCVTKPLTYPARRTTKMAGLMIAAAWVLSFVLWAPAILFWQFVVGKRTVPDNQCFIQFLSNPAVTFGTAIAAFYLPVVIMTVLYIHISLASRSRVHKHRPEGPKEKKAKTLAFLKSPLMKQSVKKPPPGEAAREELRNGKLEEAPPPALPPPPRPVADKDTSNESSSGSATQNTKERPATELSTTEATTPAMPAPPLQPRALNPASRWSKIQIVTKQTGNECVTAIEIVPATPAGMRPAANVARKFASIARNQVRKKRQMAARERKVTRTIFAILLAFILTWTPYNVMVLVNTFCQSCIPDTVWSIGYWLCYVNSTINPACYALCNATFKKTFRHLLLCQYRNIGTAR
Sequence of Voltage-gated potassium channel subunit beta-2 (Rattus norvegicus) (P62483 whole entry, looked up): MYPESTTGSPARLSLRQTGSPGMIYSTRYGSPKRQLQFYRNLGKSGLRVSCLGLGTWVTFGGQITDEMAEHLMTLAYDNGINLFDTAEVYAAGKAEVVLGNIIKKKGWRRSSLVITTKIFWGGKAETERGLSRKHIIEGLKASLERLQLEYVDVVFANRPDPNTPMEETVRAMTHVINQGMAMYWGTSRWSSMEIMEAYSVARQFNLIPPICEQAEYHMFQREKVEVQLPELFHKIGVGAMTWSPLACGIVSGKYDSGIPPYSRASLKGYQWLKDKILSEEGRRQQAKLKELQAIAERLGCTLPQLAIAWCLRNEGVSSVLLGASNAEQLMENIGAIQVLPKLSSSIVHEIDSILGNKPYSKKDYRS

Consider `c1ccc(CCc2nn3c(Cn4cnc5ccccc54)nnc3s2)cc1`, for which the cell count in test [1] amounted to 598. In addition, the inhibition is -3.3% (inactive) in test [1], -29.5% (inactive) in test [3], 14.9% (inactive) in test [7] and -3.65% (inactive) in test [8]. Moreover, in test [2], the inhibition of aggregation is -18% (inactive). Further, the nuclei count came out at 100% in test [2] and 97.5% in test [3]. Also, the fluorescence slope was -0.53 (inactive) in test [4] and 0.00554 (inactive) in test [6]. Moreover, the NADPH fluorescence slope in test [5] is 2.5e-05 (inactive).
On to `COc1ccccc1CN1C(=O)CCC1(C)C(=O)NC1CCCCCC1` (centres undefined), for which, in test [1], the cell count is 452. Further, the inhibition in test [1] was 5.3% (inactive); in test [3], -184% (inactive); in test [7], 0.126% (inactive); in test [8], 9.28% (inactive). For the same compound, in test [2], the inhibition of aggregation was 14.8% (inactive). The nuclei count in test [2] was found to be 63.8%; in test [3], 115%. Besides, the values for the fluorescence slope in test [4] and in test [6] were -0.44 (inactive) and 0.00525 (inactive), respectively. Also, the NADPH fluorescence slope in test [5] was 0.000132 (inactive).
For `Cc1ccc(Cn2ncc3c(NCCCN4CCOCC4)ncnc32)cc1`, the cell count in test [1] is 642. Also, the inhibition was -14.6% (inactive) in test [1], -8.1% (inactive) in test [3], 22.3% (inactive) in test [7] and 11.4% (inactive) in test [8]. Besides, the inhibition of aggregation in test [2] was 13.9% (inactive). Moreover, the nuclei count worked out at 84.8% in test [2] and 98.3% in test [3]. In addition, the results for the fluorescence slope in test [4] and in test [6] were -0.568 (inactive) and 0.00555 (inactive), respectively. Besides, the NADPH fluorescence slope in test [5] is -1.3e-05 (inactive).
Regarding `Cc1cccc2cc(CN(Cc3nnnn3Cc3ccccc3)C3CCCC3)c(=O)[nH]c12`, the cell count in test [1] was 561. For the same compound, the inhibition was -9% (inactive) in test [1], -35.7% (inactive) in test [3], 14.3% (inactive) in test [7] and 15% (inactive) in test [8]. For the same compound, the inhibition of aggregation in test [2] was -39.5% (inactive). The nuclei count in test [2] was 76.4%; in test [3] it was 111%. Also, the fluorescence slope in test [4] is -0.483 (inactive); in test [6], 0.00509 (inactive). The NADPH fluorescence slope in test [5] was -0.00011 (inactive).
Turning to `Cc1ccc(C)c(-c2nc3cc(N)ccc3o2)c1`, in test [1], the cell count came out at 407. Besides, the inhibition in test [1] is 12.5% (inactive); in test [3], -435% (inactive); in test [7], 4.93% (inactive); in test [8], 1.69% (inactive). Further, in test [2], the inhibition of aggregation was 20.6% (inactive). Also, the nuclei count in test [2] is 97.9%; in test [3], 124%. For the same compound, the fluorescence slope in test [4] was -0.0313 (active); in test [6], 0.00545 (inactive). The NADPH fluorescence slope in test [5] was -3e-06 (inactive).
On to `CCC1(C)Cc2c(C#N)c(N)n(-c3ccccc3)c(=O)c2CO1` (centres undefined), for which the cell count in test [1] stood at 531. The inhibition in test [1] is -8.6% (inactive); in test [3], -59.9% (inactive); in test [7] it was -3.47% (inactive); in test [8] it was 5.33% (inactive). Also, the inhibition of aggregation in test [2] was 13.9% (inactive). Besides, the results for the nuclei count in test [2] and in test [3] were 100% and 93.4%, respectively. The fluorescence slope was -0.622 (inactive) in test [4] and 0.00509 (inactive) in test [6]. In addition, in test [5], the NADPH fluorescence slope was 6.4e-05 (inactive).
As to `CCCNC(=O)c1c(N)n(-c2cc(OC)cc(OC)c2)c2nc3ccccc3nc12`, the cell count in test [1] was found to be 587. For the same compound, the inhibition in test [1] was -7% (inactive); in test [3], -89.1% (inactive); in test [7], 8.54% (inactive); in test [8], -6.79% (inactive). The inhibition of aggregation in test [2] is 3% (inactive). In addition, the nuclei count in test [2] came to 93.7%; in test [3], 135%. In addition, the figures for the fluorescence slope in test [4] and in test [6] were -0.367 (inactive) and 0.00602 (inactive), respectively. Moreover, in test [5], the NADPH fluorescence slope was 2.2e-05 (inactive).
With `CC(c1ccco1)N(C(=O)c1ccc(S(=O)(=O)N2CCCCC2)cc1)c1ccccn1` (centres undefined), the cell count in test [1] stood at 265. The inhibition is 18.1% (inactive) in test [1], -32.7% (inactive) in test [3], 6.94% (inactive) in test [7] and 8.51% (inactive) in test [8]. Moreover, the inhibition of aggregation in test [2] was 13.8% (inactive). Also, the nuclei count in test [2] is 109%; in test [3] it was 105%. Besides, the figures for the fluorescence slope in test [4] and in test [6] were -0.506 (inactive) and 0.0101 (inactive), respectively. In addition, the NADPH fluorescence slope in test [5] was -0.000211 (active).
On to `COc1cc(OC)cc(C(=O)N2CCN(C(=O)c3ccc(OC)c(OC)c3)CC2)c1`, for which the cell count in test [1] worked out at 358. The inhibition in test [1] is -2% (inactive); in test [3], -20.6% (inactive); in test [7], 4.07% (inactive); in test [8], 14.7% (inactive). Moreover, in test [2], the inhibition of aggregation was -5.3% (inactive). Further, the nuclei count in test [2] was 126%; in test [3], 89.3%. For the same compound, the fluorescence slope in test [4] was -0.603 (inactive); in test [6] it was 0.00572 (inactive). Besides, the NADPH fluorescence slope in test [5] is 3.5e-06 (inactive).
For the compound `COc1ccccc1C(=O)N1CCNC(=O)C1CC(=O)Nc1ccc(Cl)cc1` (centres undefined), the cell count in test [1] is 469. Also, the inhibition was 1.3% (inactive) in test [1], -302% (inactive) in test [3], 18.2% (inactive) in test [7] and 28.3% (inactive) in test [8]. The inhibition of aggregation in test [2] is 9.7% (inactive). In addition, the nuclei count in test [2] is 105%; in test [3] it was 123%. The values for the fluorescence slope in test [4] and in test [6] were -0.565 (inactive) and 0.00504 (inactive), respectively. Further, in test [5], the NADPH fluorescence slope was -2.7e-05 (inactive).
`CCNS(=O)(=O)c1c(C)cc(N2CCCC2=O)cc1C`: the cell count in test [1] came to 498. In addition, the inhibition in test [1] was -8% (inactive); in test [3] it was 27.7% (inactive); in test [7], -1.95% (inactive); in test [8], 0.215% (inactive). In test [2], the inhibition of aggregation was 4.4% (inactive). The nuclei count in test [2] was determined as 88.1%; in test [3], 89%. Moreover, the fluorescence slope in test [4] was -0.438 (inactive); in test [6], 0.00655 (inactive). Further, the NADPH fluorescence slope in test [5] is 9.1e-05 (inactive).
Regarding `COc1ccc(Br)cc1C(=O)Nc1nnn(C)n1`, the cell count in test [1] was found to be 383. Besides, the inhibition in test [1] was 6.7% (inactive); in test [3], 17% (inactive); in test [7], -19.5% (inactive); in test [8], -34.7% (inactive). Also, in test [2], the inhibition of aggregation is 5.6% (inactive). The nuclei count was 102% in test [2] and 106% in test [3]. The fluorescence slope in test [4] is -0.51 (inactive); in test [6] it was 0.00661 (inactive). Besides, the NADPH fluorescence slope in test [5] is 4.6e-05 (inactive).
`Cc1ccc(OCC(O)Cn2c(=N)n(CCN3CCCCC3)c3ccccc32)cc1` (centres undefined): the cell count in test [1] came to 277. Also, the inhibition was 4.5% (inactive) in test [1], -6.5% (inactive) in test [3], -33.6% (inactive) in test [7] and 62.2% (active) in test [8]. Further, the inhibition of aggregation in test [2] was 2.3% (inactive). The nuclei count in test [2] came to 63.4%; in test [3] it was 96.8%. The fluorescence slope in test [4] is -0.381 (inactive); in test [6] it was 0.00474 (inactive). Also, in test [5], the NADPH fluorescence slope is -4.1e-05 (inactive).
For the compound `CCOC(=O)N1CCN(C(=O)c2ccc3nc4cc(Cl)ccc4c(=O)n3c2)CC1`, the cell count in test [1] is 726. Also, the inhibition was -8.8% (inactive) in test [1], 17.6% (inactive) in test [3], 6.58% (inactive) in test [7] and 6.7% (inactive) in test [8]. Further, the inhibition of aggregation in test [2] is -19.4% (inactive). The nuclei count in test [2] and in test [3] was 118% in each case. Moreover, the fluorescence slope is -0.0121 (inactive) in test [4] and 0.00404 (inactive) in test [6]. Also, the NADPH fluorescence slope in test [5] was 2.7e-06 (inactive).

What is called inhibition is the relative decrease from the control value, in per cent.
